Screening data as filed in PubChem BioAssay.
Rows were chosen to be rich in hits. Some 3.7% of all compounds tested hit in one or more screens of this group.
KCNK9 inh – human KCNK9 channel inhibition; AID 488922; Q9NPC2; HEK293 KCNK9, FluxOR thallium flux fluorescence; stronger effect = lower value; 310,000 compounds, 1.2% hits; B-score at 10 µM;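 active means ratio B-score over 3 SD below the library mean, with starting fluorescence within 5 SD of its mean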;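 further: negative B-score means less thallium flux so channel inhibition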
hERG protect – compounds protecting human hERG from proarrhythmic drug block; activation (rescue from dofetilide block), less the hit threshold, % at 10 µM; Q12809; 310,000 compounds, 0.51% hits; CHO-hERG, FluxOR thallium flux, dofetilide IC70 present;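 active means activation above the mean of controls blocked by dofetilide plus 5 SD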;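 further: thallium influx through hERG after potassium depolarization seen as dye fluorescence rise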
KCNQ1 inh – blocks the human KCNQ1 potassium channel; P51787; CHO-K1 KCNQ1, FluxOR thallium flux fluorescence; stronger effect = higher value; B-score at 10 µM; 310,000 compounds, 1.3% hits;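 active means compounds whose thallium flux B-score, printed positive for inhibition, exceeds three library SD while starting fluorescence stays within three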;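 further: channel opened by potassium depolarization with thallium stimulus after 20 min compound exposure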
Target sequence (P51787 whole entry, looked up): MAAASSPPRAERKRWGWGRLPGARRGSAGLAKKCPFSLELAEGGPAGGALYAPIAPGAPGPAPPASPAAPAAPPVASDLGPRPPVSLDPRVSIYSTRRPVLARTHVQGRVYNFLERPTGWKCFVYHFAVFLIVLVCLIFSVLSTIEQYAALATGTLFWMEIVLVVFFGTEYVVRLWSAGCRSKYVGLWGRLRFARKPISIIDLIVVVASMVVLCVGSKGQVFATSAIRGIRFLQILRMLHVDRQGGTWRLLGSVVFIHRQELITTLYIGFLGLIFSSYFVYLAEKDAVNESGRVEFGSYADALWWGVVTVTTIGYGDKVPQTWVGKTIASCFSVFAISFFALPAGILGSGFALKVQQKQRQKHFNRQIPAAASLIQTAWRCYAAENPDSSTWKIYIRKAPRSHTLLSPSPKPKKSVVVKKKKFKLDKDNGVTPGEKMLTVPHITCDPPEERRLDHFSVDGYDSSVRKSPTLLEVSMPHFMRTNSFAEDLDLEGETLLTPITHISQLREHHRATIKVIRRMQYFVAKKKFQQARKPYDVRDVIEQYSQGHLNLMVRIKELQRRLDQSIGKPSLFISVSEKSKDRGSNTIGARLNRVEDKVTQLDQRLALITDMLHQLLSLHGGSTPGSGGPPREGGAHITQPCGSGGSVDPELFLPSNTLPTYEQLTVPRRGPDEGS
KCNQ1 pot – potentiates or activates the human KCNQ1 potassium channel; CHO-K1 KCNQ1, thallium flux FluxOR fluorescence; stronger effect = higher value; 310,000 compounds, 0.35% hits; B-score at 10 µM; P51787;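 active means fluorescence ratio B-score, a plate-corrected score, at least three library SD, with initial intensity B-score within 5 SD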
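Material: CHO-K1 cells stably expressing KCNQ1. Medium: assay buffer for compound exposure, DMSO matched across wells. Reagent: K+/Tl+ depolarizing stimulus. Compound dosing: single-concentration screen. Times: 37 °C overnight plating, 90-min dark dye load, 20-min compound pretreatment. Technique: FluxOR Tl+ flux fluorescence.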
KCNK3 inh – human KCNK3 channel inhibition, primary screen | CHO-KCNK3 thallium flux, FluxOR fluorescence; stronger effect = lower value | B-score at 10 µM | 340,000 compounds, 0.84% hits | O14649 | AID 602410;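 active means B-score under library mean minus 4 SD, starting fluorescence ratio at most library mean plus 5 SD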;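 further: more negative B-score means stronger inhibition of thallium flux through KCNK3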
Kir21 inh – blocks the mouse Kir2.1 inward-rectifier potassium channel; HEK293-Kir2.1, FluxOR thallium flux fluorescence; stronger effect = lower value; B-score at 10 µM; 310,000 compounds, 0.85% hits; AID 1672;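 active means fluorescence ratio B-score at or below minus 3 SD of library scores, with starting-brightness B-score within 2 SD, cut at about -4.2 in these data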;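 further: channel flux triggered by added potassium and thallium sulfate stimulus; B-score of peak minus minimum fluorescence over baseline after thallium stimulus; more negative B-score means stronger Kir2.1 block with less thallium influx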
KCNK9 block conf – human KCNK9 inhibitor confirmation; AID 492992; HEK293 KCNK9 cells, FluxOR thallium flux fluorescence; 4,900 compounds, 43% hits; shares compounds with KCNK9 inh; inhibition, % at 10 µM;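 active means thallium signal inhibited by more than 5 SD of the compound-free buffer control wells, on both duplicate plates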;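 further: 0% = assay buffer control wells without compound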
Kir2-1 spec – tests whether KCNK9 modulators also affect mouse Kir2.1; shares compounds with KCNK9 inh; Kir2.1 cells, FluxOR thallium flux fluorescence; inhibition, % at 10 µM; 4,900 compounds, 4% hits;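 active means thallium signal drop more than 5 SD beyond the mean of the no-compound control wells, seen in both duplicate plates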;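 further: signal is fluorescence rise after thallium addition divided by baseline fluorescence; plate controls were assay buffer only for no effect and full block by chlorpromazine control for full effect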
HEK293 Tl ctr – second check of KCNK9 modulator effects in non-induced HEK293 cells; shares compounds with KCNK9 inh; 4,900 compounds, 40% hits; inhibition, % at 10 µM; FluxOR thallium flux;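 active means thallium signal drop beyond 5 SD of the untreated control mean, on both duplicate plates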;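 further: plate controls were buffer only IC0 wells for no effect and SID17386958 at its maximal inhibitory level for full effect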
The depositor's hits bear a star.

What do the screens show for `COc1ccccc1/C=C/CN1CCN(c2ccccc2)CC1`?
KCNK9 inh: inactive; hERG protect: -6; KCNQ1 inh: inactive; KCNQ1 pot: inactive; KCNK3 inh: inactive; Kir21 inh: 0.64; KCNK9 block conf: inactive; Kir2-1 spec: inactive; HEK293 Tl ctr: inactive

What do the screens show for `O=C(Nc1ccc(O)c2c(=O)cc(-c3ccccc3Cl)oc12)c1ccccc1Cl`?
KCNK9 inh: inactive; hERG protect: -3; KCNQ1 inh: inactive; KCNQ1 pot: inactive; KCNK3 inh: inactive; Kir21 inh: 1.1

What do the screens show for `Cc1ccccc1C(=O)Nc1sc(C)c(C)c1C(=O)c1ccccc1`?
KCNK9 inh: inactive; hERG protect: -20; KCNQ1 inh: 8*; KCNQ1 pot: inactive; KCNK3 inh: inactive; Kir21 inh: -2.4; KCNK9 block conf: inactive; Kir2-1 spec: inactive; HEK293 Tl ctr: inactive

How did Cc1cc(=O)n2cn[nH]c2n1 do in these assays?
KCNK3 inh: inactive

Results for Cc1cccc(N(Cc2ccccc2)C(=O)c2ccccc2S(C)(=O)=O)c1 ?
KCNK9 inh: inactive; hERG protect: -12; KCNQ1 inh: inactive; KCNQ1 pot: inactive; KCNK3 inh: inactive; Kir21 inh: -0.15

How did Cc1ccccc1Cn1nc(C)c(NC(=O)c2noc3c2CCc2ccccc2-3)c1C do in these assays?
KCNK9 inh: inactive; hERG protect: -12; KCNQ1 inh: inactive; KCNQ1 pot: inactive; KCNK3 inh: inactive; Kir21 inh: -0.05; KCNK9 block conf: inactive; Kir2-1 spec: inactive; HEK293 Tl ctr: inactive

What do the screens show for `CCCC[C@@H]1C[C@H]1[C@@H](NC(=O)c1cccs1)c1ccc(Cl)cc1`?
KCNK9 inh: -11*; hERG protect: -23; KCNQ1 inh: 10*; KCNQ1 pot: inactive; Kir21 inh: -0.64; KCNK9 block conf: 52%*; Kir2-1 spec: inactive; HEK293 Tl ctr: 50%*

Results for O=C(Nc1ccc(Cl)c(S(=O)(=O)N2CCOCC2)c1)c1ccccn1 ?
KCNK9 inh: inactive; hERG protect: -8; KCNQ1 inh: inactive; KCNQ1 pot: inactive; KCNK3 inh: inactive; Kir21 inh: 0.49

Results for CCn1c(C)c(C(C)=O)c(N2CCCCC2)nc1=S ?
KCNK9 inh: inactive; hERG protect: -9; KCNQ1 inh: inactive; KCNQ1 pot: inactive; KCNK3 inh: inactive; Kir21 inh: 0.83

How did CCOC(=O)CCSc1nc2c(c(C(F)(F)F)c1C#N)CCC2 do in these assays?
KCNK9 inh: inactive; hERG protect: 4; KCNQ1 inh: inactive; KCNQ1 pot: inactive; KCNK3 inh: inactive; Kir21 inh: 0.12; KCNK9 block conf: inactive; Kir2-1 spec: inactive; HEK293 Tl ctr: inactive

What do the screens show for `Cc1ccc(NC(=O)CSc2nnc(Cc3csc(C)n3)o2)cc1`?
KCNK3 inh: inactive

What do the screens show for `CCOC(=O)C1(CC2CC2)CCN(Cc2cn(C)c3ccccc23)CC1`?
KCNK9 inh: inactive; hERG protect: -6; KCNQ1 inh: inactive; KCNQ1 pot: inactive; KCNK3 inh: inactive; Kir21 inh: -2.6; KCNK9 block conf: inactive; Kir2-1 spec: inactive; HEK293 Tl ctr: inactive

What do the screens show for `CCOc1ccc(CCNC(=O)CSc2nn(-c3ccc(C)c(Cl)c3)c(=S)s2)cc1OCC`?
KCNK9 inh: inactive; hERG protect: -12; KCNQ1 inh: inactive; KCNQ1 pot: inactive; KCNK3 inh: inactive; Kir21 inh: 0.22; KCNK9 block conf: inactive; Kir2-1 spec: inactive; HEK293 Tl ctr: inactive

Results for O=C(CCCOc1ccc(Br)cc1)NNC(=O)c1ccncc1 ?
KCNK9 inh: inactive; hERG protect: -12; KCNQ1 inh: inactive; KCNQ1 pot: inactive; KCNK3 inh: inactive; Kir21 inh: 0

What do the screens show for `Cc1ccc(O)c(CN(C)Cc2cc(C)ccc2O)c1`?
KCNK3 inh: inactive

Results for NC(=O)CC(NC(=O)c1ccc(Br)cc1)c1ccc(N2CCC(Cc3ccccc3)CC2)c([N+](=O)[O-])c1 (configuration not stated) ?
KCNK9 inh: -9.5*; hERG protect: -9; KCNQ1 inh: inactive; KCNQ1 pot: inactive; KCNK3 inh: inactive; Kir21 inh: 0.89; KCNK9 block conf: 55%*; Kir2-1 spec: inactive; HEK293 Tl ctr: 32%*

What do the screens show for `COc1ccc(-n2c(=S)[nH]c3cc(C(=O)NCc4cccnc4)ccc3c2=O)cc1`?
KCNK9 inh: inactive; hERG protect: -3; KCNQ1 inh: inactive; KCNQ1 pot: inactive; KCNK3 inh: inactive; Kir21 inh: 0.11

What do the screens show for `COC(=O)c1c(NC(=O)Cc2ccccc2)sc2c1C(C(=O)OC)CC2` (configuration not stated)?
KCNK9 inh: inactive; hERG protect: -22; KCNQ1 inh: inactive; KCNQ1 pot: inactive; KCNK3 inh: inactive; Kir21 inh: -1.5; KCNK9 block conf: inactive; Kir2-1 spec: inactive; HEK293 Tl ctr: inactive

What do the screens show for `CSc1nnc(-c2ccccc2N=Cc2c(C)[nH]n(-c3ccc4ccccc4c3)c2=O)c(=O)[nH]1`?
KCNK9 inh: inactive; hERG protect: -13; KCNQ1 inh: inactive; KCNQ1 pot: inactive; KCNK3 inh: inactive; Kir21 inh: 0.67; KCNK9 block conf: inactive; Kir2-1 spec: inactive; HEK293 Tl ctr: inactive

Results for COc1ccc(CCNc2ncnc3[nH]ncc23)cc1OC ?
KCNK9 inh: inactive; hERG protect: -14; KCNQ1 inh: inactive; KCNQ1 pot: inactive; KCNK3 inh: inactive; Kir21 inh: 1.6

How did COc1cccc(CN(C)C(=O)c2cc(COc3ccc(-n4cncn4)cc3)on2)c1 do in these assays?
KCNK9 inh: inactive; hERG protect: -14; KCNQ1 inh: inactive; KCNQ1 pot: inactive; KCNK3 inh: inactive; Kir21 inh: -1.4
